We go through 97 compounds from ChEMBL document CHEMBL4513216, “Probing the Open Global Health Chemical Diversity Library for Multistage-Active Starting Points for Next-Generation Antimalarials” (ACS Infect Dis, 2020).

A short description of this data set: Toxicity liver stage against HepG2, at 10uM. The format is cell-based. The note with it: human, HepG2-A16-CD81EGFP cells; read-out: INHIBITION
More on the design: test concentration 10 uM, cell line HepG2-A16-CD81EGFP. In a few lines: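 Uninfected HepG2-A16-CD81EGFP cells, 3 × 10^3 per well, 1536-well, plated on prespotted compound at 10 μM final, parasite-free screening media added to match infected plates; puromycin 10 μM positive, DMSO 0.5% negative; run in parallel with 48 h PbLuc assay at 37 °C, 5% CO2; viability by CellTiter-Glo luminescence, normalized to controls.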
For the compound `Cc1ccc(-n2ncc(C(=O)NC3CC(C)(C)NC(C)(C)C3)c2N)cc1`, the cytotoxicity at 10 µM was -4.2%.
Take `COCCn1ccc(=O)c(OCC(=O)Nc2cccc(Cl)c2)c1C`: the cytotoxicity at 10 µM worked out at 2.16%.
Consider `CCOC(=O)CCC(=O)N1CCC(Oc2ncccc2Cl)CC1`, for which the cytotoxicity at 10 µM is -5.57%.
Next, `COC1COC2(CCN(C(=O)c3cnc(C)cn3)CC2)C1` (configuration not stated): 4.29%; `O=C(CC1CC1)N1CCC2(COCc3cnc(-c4ccccc4)nc32)C1` (configuration not stated): 2.02%.
Next, `CC/N=c1\nc(NCC)nc2n1C(O)(Nc1cc(C)ccc1C)CS2` (configuration not stated): 10.3%; `Oc1nc(N2CCOCC2)nc2nccc(-c3ccccn3)c12`: 7.52%; `O=C(NC[C@H]1OC[C@@H]2CCN(C(=O)c3ccco3)C[C@@H]21)C1CC1`: -6.2%.
Consider `O=C(c1ccco1)N1CCC2(CCOC2)C1` (configuration not stated), for which the cytotoxicity at 10 µM was -3.65%.
Turning to `CS(=O)(=O)c1cn[nH]c1C1CCCCN1C(=O)c1cnccn1` (configuration not stated), the cytotoxicity at 10 µM was -2.13%.
Next, `CN(C)CC(=O)N1C[C@@H]2CC[C@H](Oc3ccccc3)[C@@H]2C1`: -26.4%.
Turning to `Cc1ncc(CN2CCCC(c3nc4ccccc4n3C(C)C)C2)s1` (configuration not stated), the cytotoxicity at 10 µM was -24.9%.
Consider `O=C(Cc1ccccn1)N1CCC(O)(Cn2ccc3ccncc32)CC1`, for which the cytotoxicity at 10 µM was -5.24%.
In the case of `Cc1cc(-c2cnc(NC3CC3)nc2-c2ccco2)on1`, the cytotoxicity at 10 µM was -23.2%.
As to `Cc1cc(C)nc(Nc2cccc(C3CCCN(C(C)C)C3)n2)n1` (configuration not stated), the cytotoxicity at 10 µM was -19.4%.
As to `O=C(CSc1nnc(N2CCOCC2)s1)NCc1cccs1`, the cytotoxicity at 10 µM is 1.66%.
For the compound `O=C(NC1CCCCC1)c1c(F)cccc1F`, the cytotoxicity at 10 µM was 3.32%.
As for `Cc1nc(CNC(=O)NCC2(C)CCCc3ccccc32)no1` (configuration not stated), the cytotoxicity at 10 µM is -3.05%.
As for `CSc1cc2c(cc1NC(=O)N(C)Cc1cnn(C)c1)OCCO2`, the cytotoxicity at 10 µM was 5.25%.
For the compound `Cc1ccc(-n2cc(C(=O)NCc3nnc4n3CCCCC4)nn2)cc1`, the cytotoxicity at 10 µM is -3.32%.
With `CN1CCN(C2CCN(Cc3noc(C(C)(C)C)n3)CC2)C1=O`, the cytotoxicity at 10 µM is 17.1%.
Regarding `CCC1COCCN1C(=O)CNC(=O)c1ccoc1C` (configuration not stated), the cytotoxicity at 10 µM was -7.51%.
On to `COCCCn1ccc(NC2CCSCC2)n1`, for which the cytotoxicity at 10 µM worked out at 3.04%.
Consider `Cc1nc(-c2ccc(S(=O)(=O)N3CCC=C(F)C3)cc2)co1`, for which the cytotoxicity at 10 µM was 13.4%.
As to `COCC1CCN(CCCc2cccc(OC)c2)CC1`, the cytotoxicity at 10 µM was -11%.
As for `Cc1nn(C)c(C)c1C(=O)NCc1cc(N(C)C)nc2ccccc12`, the cytotoxicity at 10 µM was -1.08%.
On to `CC(NC(=O)c1cc(-c2cccc(Cl)c2)no1)C(=O)N(C)C` (configuration not stated), for which the cytotoxicity at 10 µM was -2.16%.
Next, `CC(C)(C)c1n[nH]c(C2CN(C(=O)c3cc(C4CC4)[nH]n3)CCO2)n1` (configuration not stated): -7.2%; `Cc1nn(C)c(C)c1CC(=O)N1CCCC1Cn1cccn1` (configuration not stated): -14.8%.
`CC(C)CC(CCO)CNC(=O)N1CCC1(C)C` (configuration not stated): the cytotoxicity at 10 µM is -3.25%.
Next, `Cc1nn(C(C)C)c(C)c1S(=O)(=O)Nc1ccc(C(=O)O)c(Cl)c1`: -9.5%; `CC(C)(C)C(=O)NCCCn1cncn1`: -9.46%; `Cc1nn(C)c(C)c1OCC(=O)N1CCC(O)(C(F)(F)F)CC1`: -5.09%.
Next, `Cc1ccc(F)c(OC2CCCN(c3cnn(C)c3)C2=O)c1` (configuration not stated): -6.43%.
Regarding `CC(Cn1cncn1)NC(=O)Nc1ccc(F)cc1OCC1CC1` (configuration not stated), the cytotoxicity at 10 µM was determined as 4.34%.
As to `N#CCCN(c1ccccc1)S(=O)(=O)CC1CCCCO1` (configuration not stated), the cytotoxicity at 10 µM was -4.69%.
Next, `Cc1noc(C)c1CSCc1nc(N)c2ccccc2n1`: 5.15%; `CN(C)c1ccc(NC(=O)NCc2ccc(Cl)s2)cn1`: 6.43%; `COCC(=O)NC(c1ccc(Cl)cc1)C(F)(F)F` (configuration not stated): 6.76%.
Consider `Cn1cnc2c1CCN(Cc1c(Cl)ccc3cccnc13)C2`, for which the cytotoxicity at 10 µM turned out to be 5.55%.
Turning to `Cc1ccc(CN(C)c2cc(N3CCCC3CO)ncn2)s1` (configuration not stated), the cytotoxicity at 10 µM came out at 5.6%.
On to `CC(O)CN1CCN(CCOCC(F)(F)F)CC1` (configuration not stated), for which the cytotoxicity at 10 µM was -3.51%.
Regarding `CC(=O)N(C)CC(=O)Nc1ccc(C)cc1OCc1ccccc1`, the cytotoxicity at 10 µM is 2.22%.
In the case of `CN1CCC(CNC(=O)c2cccc(NC(N)=O)c2)c2ccccc21` (configuration not stated), the cytotoxicity at 10 µM worked out at 3.86%.
Take `CSCC(=O)NS(=O)(=O)c1ccc(C#N)c(C(F)(F)F)c1`: the cytotoxicity at 10 µM came out at 17.2%.
In the case of `CC(C)(C)NS(=O)(=O)c1cc(NC(=O)C2CC2)ccc1F`, the cytotoxicity at 10 µM is -10.6%.
Next, `CNc1cc(N2CCCC2CNCc2ccccn2)ncn1` (configuration not stated): 7.31%; `Cc1cc(C)n(C2CCCN(C(=O)c3ccc(F)cc3F)C2)n1` (configuration not stated): 0.743%.
Next, `CS(=O)(=O)N[C@@H]1CCN(Cc2cccs2)[C@H]1Cc1cccnc1`: -78.5%.
Regarding `O=C(c1cccnc1-c1ccc2c(c1)OCCO2)N1CCCC1`, the cytotoxicity at 10 µM was 3.82%.
For `CS(=O)(=O)c1ccc(-c2cc(C3CC3)c(C#N)c(N)n2)cc1`, the cytotoxicity at 10 µM was -8.11%.
Regarding `Cc1noc(C)c1C(=O)N1CCC2(CC1)c1nc[nH]c1CCN2C`, the cytotoxicity at 10 µM was 7.9%.
Consider `Cc1nc(C2CCCNC2)cc(N(Cc2c(C)nn(C)c2C)C2CC2)n1` (configuration not stated), for which the cytotoxicity at 10 µM was -7.23%.
For the compound `CC(C)Cn1cncc1-c1nc2c([nH]1)CCCNC2=O`, the cytotoxicity at 10 µM worked out at 15%.
Next, `c1ccc2oc(N3CCCC4(CCOC4)C3)nc2c1` (configuration not stated): -6.27%.
Regarding `c1ccn2c(C3CCCN(c4ncnc5c4CCNC5)C3)nnc2c1` (configuration not stated), the cytotoxicity at 10 µM was -7.94%.
For the compound `O[C@H]1[C@H](n2cc(-c3cncnc3)nn2)c2ccccc2C12CCNCC2`, the cytotoxicity at 10 µM was -1.39%.
Next, `O=c1[nH]nc(C2CC2)n1-c1cccc(Cl)c1`: -3.11%.
`CSc1nccc(N2CCC3(CCCN(CC4CC4)C3)C2)n1` (configuration not stated): the cytotoxicity at 10 µM was -10.1%.
With `CC(C)=CCN1CCC(c2nccn2Cc2cscn2)CC1`, the cytotoxicity at 10 µM was -13%.
As for `CCN(Cc1ccc2c(c1)OCO2)S(=O)(=O)N(C)C`, the cytotoxicity at 10 µM was -2.97%.
As to `Cc1cccc(C(=O)N2CCCCC2c2nc(C)cs2)n1` (configuration not stated), the cytotoxicity at 10 µM was -7.26%.
Consider `O=C(NCC1CCCO1)N1CCN(Cc2ccc3c(c2)CCO3)CC1` (configuration not stated), for which the cytotoxicity at 10 µM is -5.91%.
Regarding `O=C(c1nn(-c2ccccc2F)cc1O)N1CCCSCC1`, the cytotoxicity at 10 µM is -0.0414%.
Next, `CCc1ccc(C(=O)N2CCN(CC(O)CC)CC2)o1` (configuration not stated): -17.6%; `COc1c(C)cnc(CN2CCOC(Cn3nc(C)cc3C)C2)c1C` (configuration not stated): 3.66%; `Cc1nn(C)c(N2CCOCC2)c1CNC1CCN(C2CC2)CC1`: -3.96%.
For `Fc1ccc(-c2cnc(CN3CCOC(Cn4cccn4)C3)o2)cc1` (configuration not stated), the cytotoxicity at 10 µM is -12.1%.
Next, `Cc1nc(C2CCCN(C(=O)c3cc(C(C)(C)C)on3)C2)no1` (configuration not stated): -11.9%.
Turning to `CC(=O)Nc1nc(C(=O)NCc2ccc(N3CCOC(C)C3)nc2)cs1` (configuration not stated), the cytotoxicity at 10 µM came to 0.109%.
`CN(Cc1nnc2n1CCC2)C(=O)CCc1ccc2c(c1)OCO2`: the cytotoxicity at 10 µM is -14%.
Consider `O=C(NCc1nncn1-c1ccccc1)C1CC1`, for which the cytotoxicity at 10 µM was -13.1%.
Next, `CC(C)c1nc(C2CCCN2C(=O)CCn2cncn2)no1` (configuration not stated): -2.38%; `Cc1ccc(C)c(S(=O)(=O)CCNC2CCc3ncnn3C2)c1` (configuration not stated): -30.6%; `CC(NCc1nnc2n1CCCC2)C(=O)N1CCc2sccc2C1` (configuration not stated): -26.2%.
For `Cc1nc(CN2CCN(C(C)c3nc(C4CC4)no3)CC2)no1` (configuration not stated), the cytotoxicity at 10 µM is -6.34%.
Consider `CC(C)(CNC(=O)NCCc1ccn(-c2ccccc2)n1)C(N)=O`, for which the cytotoxicity at 10 µM is -16.8%.
`CN(C)c1cc(CNC(=O)c2cc(Cl)ccn2)ccn1`: the cytotoxicity at 10 µM was -15%.
Regarding `Cc1nc(CN2CCCC(N(C)Cc3nnc(C4CC4)o3)C2)no1` (configuration not stated), the cytotoxicity at 10 µM was -24.2%.
With `CCOc1ccccc1CSCCn1nc2ccccn2c1=O`, the cytotoxicity at 10 µM stood at 1.88%.
Turning to `CCc1nc(CN2CCCN(C(=O)C3CCOC3)CC2)cs1` (configuration not stated), the cytotoxicity at 10 µM amounted to 3.09%.
Next, `COc1ccc(-c2nc(CNCCn3cccn3)cs2)cc1`: -1.17%; `COc1cccc(CN(C)Cc2nc3c(cnn3C)c(=O)[nH]2)c1OC`: -4.28%.
Next, `CCOCC(O)CN1CCN(C(=O)C2CC2)CC1` (configuration not stated): -7.2%; `CCn1ccnc1CN1CCCN(C(=O)Cn2nc(C)cc2C)CC1`: -0.505%.
Turning to `CC(C)C[C@H](N)c1nnc(SCC(N)=O)o1`, the cytotoxicity at 10 µM worked out at 4.95%.
For `CCOc1ccc(Br)cc1-c1cc(N)[nH]n1`, the cytotoxicity at 10 µM is -2.97%.
Next, `C[C@H]1CN(C)C[C@@]12COCCN(C(=O)Cc1ccccc1)C2`: 3.65%.
As for `O=C1NC(c2ccccc2)=N[C@@]12CC[C@@H]1CN(Cc3ccccc3)C[C@@H]12`, the cytotoxicity at 10 µM was -5.23%.
In the case of `Fc1cnc(N2CC[C@@H]3O[C@H](COCc4ccccn4)CC[C@@H]32)nc1`, the cytotoxicity at 10 µM amounted to 2.9%.
Turning to `CN(C)C(=O)CN1CCC2(CCN(Cc3nccs3)CC2)C1=O`, the cytotoxicity at 10 µM was 1.31%.
Next, `O=S(=O)(C1CC1)N1CCO[C@H]2[C@H](Oc3cccnc3)CC[C@@H]21`: -0.24%; `Cc1n[nH]cc1CNCC1(c2ccc3c(c2)OCO3)CCOCC1`: 7.73%.
Next, `Cc1ccc(CNC(=O)c2nc3c(o2)CN(C(=O)c2cccnc2)C3)o1`: 0.109%; `Oc1cccc(CN2C[C@@H]3CC[C@H]2CN(Cc2ccncc2)C3)c1`: -131%; `CC1CCN(c2nc3cn(-c4ccccc4)c(=O)c-3c[nH]2)CC1`: -12.6%.
With `O=c1c2c[nH]c(N3CCOCC3)nc-2cn1-c1ccc2c(c1)OCO2`, the cytotoxicity at 10 µM is -13.1%.
